Experimental data as given in ChEMBL document CHEMBL2062375, “Discovery of an orally efficacious inhibitor of anaplastic lymphoma kinase” (J Med Chem, 2012).
Active and inactive are the calls of the source. The calls are words filed in the database; no cut-off is given here.

Columns and labels:
[1] = Cmax in rat at 10 mg/kg, po; assay type: ADME, organism-based; parameters: dose 10 mg/kg, route oral; conditions: in vivo
In short: (§1)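 Rat oral dose escalation at 10, 30, 55 and 100 mg/kg. Gavage at 5 mL/kg in 40% HPβCD after an overnight fast. Serial tail-vein blood was drawn into heparinized tubes. Plasma was protein-precipitated with acetonitrile and assayed by LC-MS/MS. Cmax and AUC0–12 were derived noncompartmentally; n = 2 at 10 mg/kg.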

[2] = Cmax in rat at 55 mg/kg, po; assay type: ADME, organism-based; parameters: dose 55 mg/kg, route oral; conditions: in vivo; in short: as §1
[3] = AUC (0 to 12 hrs) in rat 100 mg/kg, po; assay type: ADME, organism-based; parameters: time < 12 hr, dose 100 mg/kg, route oral; conditions: plasma; in short: as §1
KARPAS-299 = assay: Antitumor activity against human KARPAS299 cells expressing NPM-ALK xenografted in SCID mouse assessed as tumor stasis up to 100 mg/kg, po bid for 12 days; assay type: functional, organism-based; parameters: dose 100 mg/kg
Rattus norvegicus [4] = assay: Ratio of Cmax at 10 mg/kg, po to Cmax at 100 mg/kg, po in rat; assay type: ADME, organism-based; conditions: in vivo
In short: (§2)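 Oral dose-escalation PK study in rats at 10, 30, 55 and 100 mg/kg. […] The ratio compares the 10 mg/kg value with the 100 mg/kg value.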

[5] = AUC (0 to 12 hrs) in rat 55 mg/kg, po; assay type: ADME, organism-based; parameters: time < 12 hr, dose 55 mg/kg, route oral; conditions: plasma; in short: as §1
[6] = Cmax in rat at 100 mg/kg, po; assay type: ADME, organism-based; parameters: dose 100 mg/kg, route oral; conditions: in vivo; in short: as §1
[7] = Cmax in rat at 30 mg/kg, po; assay type: ADME, organism-based; parameters: dose 30 mg/kg, route oral; conditions: in vivo; in short: as §1
[8] = AUC (0 to 12 hrs) in rat 30 mg/kg, po; assay type: ADME, organism-based; parameters: time < 12 hr, dose 30 mg/kg, route oral; conditions: plasma; in short: as §1
[9] = target: T1, ALK tyrosine kinase receptor (Homo sapiens, UniProt Q9UM73); assay: Inhibition of ALK tyrosine phosphorylation in human Karpas-299 cells after 2 hrs in presence of mouse plasma; assay type: cell-based
[10] = AUC (0 to 12 hrs) in rat 10 mg/kg, po; assay type: ADME, organism-based; parameters: time < 12 hr, dose 10 mg/kg, route oral; conditions: plasma; in short: as §1
Rattus norvegicus [11] = assay: Ratio of AUC (0 to 12 h) at 10 mg/kg, po to AUC (0 to 12 h) at 100 mg/kg, po in rat; assay type: ADME, organism-based; conditions: in vivo; in short: as §2
[12] = target: T1, ALK tyrosine kinase receptor; assay: Inhibition of human ALK cytoplasmic domain expressed in baculovirus using GST-PLCgamma as substrate preincubated for 15 mins before substrate addition measured after 1 hr by time resolved fluorescence assay

T1 sequence (Q9UM73 whole entry): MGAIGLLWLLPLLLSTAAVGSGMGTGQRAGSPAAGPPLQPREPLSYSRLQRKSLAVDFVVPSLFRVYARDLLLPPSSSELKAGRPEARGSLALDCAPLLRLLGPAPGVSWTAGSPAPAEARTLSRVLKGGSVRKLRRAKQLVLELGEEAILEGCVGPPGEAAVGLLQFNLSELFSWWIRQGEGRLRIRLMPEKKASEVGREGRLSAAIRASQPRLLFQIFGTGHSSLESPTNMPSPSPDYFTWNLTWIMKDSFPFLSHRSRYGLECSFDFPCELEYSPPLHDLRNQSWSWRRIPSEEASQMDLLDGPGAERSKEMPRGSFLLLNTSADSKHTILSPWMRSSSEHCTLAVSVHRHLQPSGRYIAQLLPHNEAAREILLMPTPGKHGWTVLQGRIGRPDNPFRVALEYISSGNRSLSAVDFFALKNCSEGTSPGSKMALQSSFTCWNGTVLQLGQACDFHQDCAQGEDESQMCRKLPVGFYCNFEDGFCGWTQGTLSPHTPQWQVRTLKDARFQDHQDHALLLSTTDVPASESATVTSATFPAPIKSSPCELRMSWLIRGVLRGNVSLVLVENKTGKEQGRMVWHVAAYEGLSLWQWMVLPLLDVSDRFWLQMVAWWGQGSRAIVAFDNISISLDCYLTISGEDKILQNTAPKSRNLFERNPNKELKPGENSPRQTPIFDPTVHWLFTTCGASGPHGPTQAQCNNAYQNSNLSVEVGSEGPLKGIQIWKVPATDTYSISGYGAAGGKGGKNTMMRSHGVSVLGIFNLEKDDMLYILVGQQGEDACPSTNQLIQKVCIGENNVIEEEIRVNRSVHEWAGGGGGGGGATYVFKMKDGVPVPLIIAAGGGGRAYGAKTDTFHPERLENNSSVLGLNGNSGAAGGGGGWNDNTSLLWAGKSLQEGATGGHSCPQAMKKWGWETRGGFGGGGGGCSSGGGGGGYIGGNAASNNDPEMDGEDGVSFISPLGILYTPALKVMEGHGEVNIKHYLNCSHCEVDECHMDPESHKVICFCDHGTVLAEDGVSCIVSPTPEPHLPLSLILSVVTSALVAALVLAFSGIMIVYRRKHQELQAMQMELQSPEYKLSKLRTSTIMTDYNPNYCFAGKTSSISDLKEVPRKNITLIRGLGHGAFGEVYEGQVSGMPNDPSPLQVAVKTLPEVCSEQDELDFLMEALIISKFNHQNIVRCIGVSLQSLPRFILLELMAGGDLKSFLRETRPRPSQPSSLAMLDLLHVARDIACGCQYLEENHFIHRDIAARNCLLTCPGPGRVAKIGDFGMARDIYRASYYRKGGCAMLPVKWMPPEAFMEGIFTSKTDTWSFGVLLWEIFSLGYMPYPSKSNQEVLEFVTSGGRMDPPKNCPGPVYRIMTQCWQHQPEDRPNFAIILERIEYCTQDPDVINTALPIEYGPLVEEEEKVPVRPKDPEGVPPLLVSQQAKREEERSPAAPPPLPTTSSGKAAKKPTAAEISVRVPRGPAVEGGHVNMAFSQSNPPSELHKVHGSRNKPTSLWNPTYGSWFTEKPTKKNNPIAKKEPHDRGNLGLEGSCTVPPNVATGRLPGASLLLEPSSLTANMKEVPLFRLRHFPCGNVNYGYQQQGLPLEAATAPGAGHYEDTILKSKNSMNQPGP

Cmax [1] [ng/mL] | Cmax [2] [ng/mL] | AUC(0-t) at 12 h [3] [ng·h/mL] | Ratio (Rattus norvegicus [4]) | AUC(0-t) at 12 h [5] [ng·h/mL] | Cmax [6] [ng/mL] | Cmax [7] [ng/mL] | AUC(0-t) at 12 h [8] [ng·h/mL] | IC50 [9] [nM] | AUC(0-t) at 12 h [10] [ng·h/mL] | Ratio (Rattus norvegicus [11]) | IC50 [12] [nM] | Compound | Activity (KARPAS-299)
925 | 1450 | 14000 | 2 | 13800 | 1550 | 1360 | 11800 | 45 | 6020 | 2 | – | CCN1C(=O)CCCc2c1ccc(Nc1ncc(Cl)c(N[C@H]3[C@@H](C(N)=O)[C@@H]4C=C[C@H]3C4)n1)c2OC | Active
– | – | – | – | – | – | – | – | 120 | – | – | 35 | COc1c(Nc2ncc(Cl)c(N[C@H]3[C@@H](C(N)=O)[C@@H]4C=C[C@H]3C4)n2)ccc2c1CC[C@H](N1CCOCC1)CC2 | –
